# Source: PubChem
# A selection: hits, their analogues and other compounds. The true share with any hit is near 2%.
# PPC-1+TRAIL kill: compounds killing PPC-1 cancer cells with TRAIL present, primary screen, TRAIL potentiator project, ATPLite luminescence, uHTS; PPC-1 cells + TRAIL, ATPLite viability luminescence; hit rate 0.41% among 220,000; AID 1443, 2008; cell killing (% activity), % at 4 µM or 5 µM;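 active = cell killing above 50% in the first pass at 4 µM, then a duplicate retest at 5 µM averaging 50% or more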;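 also: plate controls were cells with TRAIL plus DMSO for no effect and medium-only wells lacking cells for full effect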
# FLuc inh counter: firefly luciferase enzyme inhibitors, primary screen, artefact control for luciferase-based inhibitor screens, biochemical, luminescence, ATPLite; AID 1006, 2008; Luciferin 4-monooxygenase (Photinus pyralis), P08659; hit rate 1.5% among 200,000; 10 min; inhibition, % at 10 µM;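 active = inhibition above about 50% when tested at 10 µM, limit read from the data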
# Target sequence (P08659 whole entry, looked up): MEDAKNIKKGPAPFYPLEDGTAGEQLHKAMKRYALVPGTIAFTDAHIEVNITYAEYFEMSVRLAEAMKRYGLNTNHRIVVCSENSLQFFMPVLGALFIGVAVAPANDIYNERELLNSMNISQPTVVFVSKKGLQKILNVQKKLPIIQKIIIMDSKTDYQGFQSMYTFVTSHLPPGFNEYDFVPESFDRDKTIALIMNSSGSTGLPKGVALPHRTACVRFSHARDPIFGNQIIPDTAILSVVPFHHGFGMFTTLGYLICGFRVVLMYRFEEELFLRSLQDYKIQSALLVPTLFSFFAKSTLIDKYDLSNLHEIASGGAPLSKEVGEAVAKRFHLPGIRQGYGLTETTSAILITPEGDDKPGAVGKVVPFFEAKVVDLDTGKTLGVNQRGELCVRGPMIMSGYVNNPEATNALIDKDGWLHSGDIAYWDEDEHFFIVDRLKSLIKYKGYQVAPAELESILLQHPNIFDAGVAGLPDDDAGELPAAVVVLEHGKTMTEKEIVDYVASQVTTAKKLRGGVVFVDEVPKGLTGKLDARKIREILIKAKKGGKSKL
# HSP90 inh: HSP90 inhibitors, primary screen, cell lysate, luminescence | inhibition, % at 5.6 µM | hit rate 0.91% among 290,000 | Rabbit reticulocyte lysate, luciferase refolding luminescence, 3 h | AID 1789, 2009;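 active = inhibition above the screen-wide mean plus 3 SD, computed separately per campaign, cut at about 16% in these data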;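 also: 0% = DMSO wells and 100% = 60 µM geldanamycin wells; inhibitors lower the luminescence because luciferase stays unfolded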
# FLuc stim CS: FLuc activators, initial screening, artefact control for FLuc-dependent activation tests, biochemical, ATPlite luminescence; Luciferin 4-monooxygenase (Photinus pyralis), P08659; ATPlite luciferase biochemical, 10 min; 0 = ATP-free wells, 1 = DMSO control; activation factor at 10 µM; 200,000 tested, under 10 active; AID 1027, 2008;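 active = luciferase activation factor, scaled between plate controls, of at least 2 with compound at 10 µM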
#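 Material: Luciferase/luciferin reagent mix; Doses: test compounds dosed from 2 mM stocks in 100% DMSO; Schedule: 10 min incubation after luciferase reagent addition, room temperature; Measured by: luminescence from luciferase reaction; Read-out: luminescence gain marking luciferase activators.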
# C8 TRAIL sens: viability loss with TRAIL in NB7+C8 cells, primary screen, TRAIL sensitizer project, cell-based, ATPlite luminescence. inhibition (viability loss, TRAIL sensitization), % at 10 µM. hit rate 1% among 360,000;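 active = compounds causing at least 50% loss of cell viability in the single-dose screen, relative to plate controls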
# HSP90 inh confirm: HSP90 inhibitors, confirmation, cell lysate, luminescence. shares compounds with HSP90 inh. rabbit reticulocyte lysate, luciferase refolding luminescence, 3 h. inhibition, % at 5.9 µM. hit rate 64% among 2,300. AID 1846, 2009; in the data active = inhibition above about 18%;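 also: 0% = vehicle wells and 100% = reference inhibitor wells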
# FLuc counter: firefly luciferase inhibitors, HSP90 counter-screen, confirmation, artefact control for HSP90 inhibitor project, biochemical, luminescence, triplicate. shares compounds with HSP90 inh. inhibition, % at 5.9 µM. purified native firefly luciferase. hit rate 48% among 2,300. AID 1847, 2009;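 active = inhibition above the mean inhibition of all tested sample wells plus 3 SD, cut at about 10% in these data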;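 also: 0% = DMSO with luciferase and 100% = wells lacking luciferase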
# * hit, by the source's call; nt = no result shown.
SMILES,PPC-1+TRAIL kill,FLuc inh counter,HSP90 inh,FLuc stim CS,C8 TRAIL sens,HSP90 inh confirm,FLuc counter
Clc1ccccc1-c1nc(-c2ccncc2)no1,19.2,nt,0.8,nt,2.5,nt,nt
O=C(C1CCN(c2ncnc3c2nc2n3CCCCC2)CC1)N1CCCCC1,nt,nt,1.6,nt,6.1,nt,nt
c1ccc(-c2nnc(-c3ccncc3)nc2-c2ccccc2)cc1,10.4,2.0,-0.7,1,-0.6,nt,nt
Cc1ccsc1/C=N/Nc1cccc(C(=O)O)c1,0.8,58.9*,64.8*,0.4,16.1,94.0*,91.5*
CCOC(=O)C(NC(C)=O)(NC(C)C)C(F)(F)F (stereo unspecified),8.9,nt,3.1,nt,18.6,nt,nt
COc1cc(OC)cc(C(=O)OCC(=O)NC2CCCCCCC2)c1,nt,nt,nt,nt,1.1,nt,nt
O=C(NNC(=O)C1CC=CCC1C(=O)O)c1ccc(Cl)cc1 (stereo unspecified),-0.5,-2.8,-0.5,1,-5.9,nt,nt
CCNC(=O)C1CCCN(C(=O)c2ccc(OC)c(OC)c2)CC1 (stereo unspecified),nt,nt,nt,nt,7.2,nt,nt
N/C(=N\OC(=O)c1ccc([N+](=O)[O-])cc1Cl)c1ccccn1,nt,nt,66.5*,nt,88.1*,60.6*,89.7*
CCCCCCCC/C=C\CCCCCCCC(=O)O,5.7,nt,nt,nt,3.1,nt,nt
Cc1ccc(C)n1-c1ccc(-c2ccn[nH]2)cc1,15.8,37.6,1.7,0.6,2.8,nt,nt
COCCNC(=O)CSc1ccc(-c2nc3ccccc3[nH]2)cn1,nt,nt,-1.7,nt,-9.1,nt,nt
CC(C)C(=O)Nc1ccc2nn(-c3ccc(F)cc3)nc2c1,nt,nt,24.6*,nt,27.2,27.6*,19.8*
N/C(=N\OC(=O)c1cccc(Br)c1)c1ccc([N+](=O)[O-])cc1,nt,nt,3.9,nt,-15.1,nt,nt
Cc1ccc(-c2cc(C(=O)N/N=C/c3ccco3)[nH]n2)cc1,19.1,5.4,22.1*,0.9,-0.2,18.6*,24.5*
CN(C)c1ccc(-c2nc3ccccn3c2/N=C/c2ccc(Br)cc2)cc1,38.0,94.3*,17.6*,0.1,53.0*,35.1*,19.3*
O=S(=O)(Nc1cc(Sc2ncn[nH]2)c(O)c2ccccc12)c1ccccc1,39.1,1.0,92.8*,1,27.1,7.1,9.4*
Cc1nn(CC(=O)c2ccccc2Cl)c(C)c1[N+](=O)[O-],5.6,1.7,21.6*,1,12.7,33.3*,27.9*
Cc1cc(C(=O)COC(=O)c2ccc3c(c2)OCO3)c(C)n1Cc1cccs1,-1.6,30.7,8.0,0.7,18.6,nt,nt
O=C(CC1CS(=O)(=O)CC1CC(=O)Nc1ccc2c(c1)OCCO2)Nc1ccc2c(c1)OCCO2 (stereo unspecified),19.3,12.6,58.5*,0.9,10.0,68.5*,62.3*
COc1ccc(CCNC(=O)c2cc(-c3cc(Cl)cc(Cl)c3)oc2C)cc1,-3.1,-5.4,18.9*,1.1,1.5,6.4,-4.2
CCOc1ccc(CN2CCN(Cc3cc4ccccc4o3)CC2CCO)cc1 (stereo unspecified),nt,nt,60.5*,nt,-8.2,2.5,-2.1
CCCCOc1ccc(-c2ncc(C(=O)O)c(C)n2)cc1,5.2,1.4,38.0*,1,0.2,63.1*,18.1*
Oc1c(Br)cc(Br)cc1CNn1cnnc1,nt,nt,66.7*,nt,9.5,-3.5,-4.5
Cc1ccc(C(=O)O/N=C(\N)c2ccccn2)cc1C,nt,nt,61.4*,nt,81.4*,71.4*,84.5*
SMILES,PPC-1+TRAIL kill,FLuc inh counter,HSP90 inh,FLuc stim CS,C8 TRAIL sens,HSP90 inh confirm,FLuc counter
CCC(=O)Nc1cccc(-c2cc3ccccc3oc2=O)c1,13.6,-0.4,19.4*,1,-2.7,32.0*,18.6*
O=C(c1cc(-c2ccc3c(c2)OCO3)on1)N1CCCCC1,nt,nt,35.7*,nt,57.2*,58.4*,55.2*
Cc1cccc(NC(=S)NC(=O)/C=C/c2ccco2)n1,22.1,0.7,17.7*,1,-1.8,-0.3,-7.7
CN(CC(=O)Nc1ccccc1Br)C(=O)c1cccn1C,nt,nt,nt,nt,-0.1,nt,nt
O=C(Nc1ccc(NC(=O)c2cccs2)cc1)c1ccccc1,nt,nt,-1.9,nt,1.1,nt,nt
CCOC(=O)c1cc2c(C)n(-c3ccc(OCC)cc3)c(C)c2ccc1=O,17.8,0.4,-0.3,1,9.7,nt,nt
